Assay [1] relates to A2780. Put plainly: Induction of apoptosis in human A2780 cells assessed as necrotic cells at 30 uM after 24 hrs by annexin V/propidium iodide staining-based FACS analysis (reference value: 6.37%). Type of assay: functional.
The test system of assay [2] is A2780. Put plainly: Induction of apoptosis in human A2780 cells assessed as vital cells at 30 uM after 24 hrs by annexin V/propidium iodide staining-based FACS analysis (reference value: 82.15%). Type of assay: functional.
Assay [3] has as its system A2780. The experiment in a line: Induction of apoptosis in human A2780 cells assessed as secondary necrotic cells at 30 uM after 24 hrs by annexin V/propidium iodide staining-based FACS analysis (reference value: 9.71%). Type of assay: functional. On the technique in general: In flow cytometry, cells or beads pass a laser one at a time.
For assay [4], the system named is A2780. Put plainly: Induction of apoptosis in human A2780 cells assessed as necrotic cells at 30 uM after 24 hrs by annexin V/propidium iodide staining-based FACS analysis (reference value: 1.78%). Format: functional.
Assay [5] has as its system A2780. Put plainly: Induction of apoptosis in human A2780 cells at 30 uM after 24 hrs by annexin V/propidium iodide staining-based FACS analysis. Format: functional.
Assay [6] has as its system A2780. Put plainly: Induction of apoptosis in human A2780 cells assessed as DNA ladder formation at 30 uM after 24 hrs by electrophoresis. Format: functional, cell-based. Put shortly: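 A2780 cells were exposed to 30 µM compound for 24 h. Floating (dead) cells were collected and washed with PBS, and DNA fragmentation was examined by gel laddering alongside an untreated control.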

In assay [7] the test system is A2780. The experiment in a line: Cell cycle arrest in human A2780 cells at 30 uM by propidium iodide staining-based FACS analysis. Format: functional.
The subject of assay [8] is A2780. The experiment in a line: Cell cycle arrest in human A2780 cells assessed as accumulation at S phase at 30 uM by propidium iodide staining-based FACS analysis (reference value: 32.439 %). Format: functional.
Assay [9] deals with A2780. The experiment in a line: Cell cycle arrest in human A2780 cells assessed as accumulation at G2 phase at 30 uM by propidium iodide staining-based FACS analysis (reference value: 15.721 %). Type of assay: functional.
For assay [10], the system named is A2780. The experiment in a line: Cell cycle arrest in human A2780 cells assessed as accumulation at G1 phase at 30 uM by propidium iodide staining-based FACS analysis (reference value: 51.839 %). Type of assay: functional.
The next assay deals with NIH3T3. Put plainly: Cytotoxicity against mouse NIH/3T3 cells after 96 hrs by SRB assay. Type of assay: ADME, cell-based. The following applies: NIH3T3, 96 h.
The test system of another assay is MCF7. The experiment in a line: Cytotoxicity against human MCF7 cells after 96 hrs by SRB assay. Type of assay: functional, cell-based. The following applies: MCF7, 96 h.
For a further assay, the system named is A549. Put plainly: Cytotoxicity against human A549 cells after 96 hrs by SRB assay. Type of assay: functional, cell-based. To be noted: A549, 96 h. (The SRB assay estimates cell density from bound dye.)
A further assay deals with HT-29. The experiment in a line: Cytotoxicity against human HT-29 cells after 96 hrs by SRB assay. Type of assay: functional, cell-based. To be noted: HT-29, 96 h.
Assay [11] relates to A2780. Put plainly: Cytotoxicity against human A2780 cells after 96 hrs by SRB assay. Type of assay: functional, cell-based. To be noted: A2780, 96 h.
In the next assay the test system is 8505C. The experiment in a line: cells. Format: functional, cell-based. The following applies: Homo sapiens, 96 h.
A short description of assay [12]: Cytotoxicity against human 518A2 cells after 96 hrs by SRB assay. The following applies: 518A2, 96 h. Format: functional, cell-based.
Assay [13] has as its system A2780. The experiment in a line: Cell cycle arrest in human A2780 cells assessed as accumulation at G0/G1 phase at 30 uM by propidium iodide staining-based FACS analysis. Type of assay: functional.
The subject of assay [14] is A2780. Put plainly: Cell cycle arrest in human A2780 cells assessed as reduction of G2/M phase at 30 uM by propidium iodide staining-based FACS analysis. Type of assay: functional.

SMILES strings stand for the structures. Calls of active or inactive are those of the source. The calls are words filed in the database; no cut-off is given here.

By IC50 is commonly meant the concentration at which inhibition is half-maximal. A lower IC50 goes with greater potency. For `CC(=O)O[C@H]1CC[C@]2(C)[C@H]3C[C@H](OC(C)=O)[C@]45OC(=O)[C@@]6(CCC(C)(C)C[C@H]64)CC[C@@]5(C)[C@]3(C)CC[C@H]2C1(C)C`, the Activity in the assay with A2780 [1] is 32.66%; with A2780 [2] it was 44.89%; in the assay on A2780 [3] it was 18.67%; in the assay on A2780 [4] it was 3.78%; in the assay with A2780 [8], 27.288%; in the assay on A2780 [9] it was 16.597%. Further, the Activity with A2780 [10] was 56.115%. Moreover, the outcome in the assay on A2780 [5] and with A2780 [6] was Active. The outcome in the assay with A2780 [7] was inactive. The concentration for half-maximal inhibition (IC50) in the assay on NIH3T3 came to 7.2 µM; in the assay on MCF7, 18.5 µM; in the assay with A549, 6.6 µM; in the assay with HT-29 it was 14.1 µM; in the assay with A2780 [11], 5.6 µM; with 8505C, 7 µM. The midpoint of inhibition in assay [12], the IC50, lay at 6.8 µM.
As for `COC(=O)[C@]12CCC(C)(C)C[C@H]1[C@H]1C(=O)C[C@@H]3[C@@]4(C)CC[C@H](OC(C)=O)C(C)(C)[C@@H]4CC[C@@]3(C)[C@]1(C)CC2`, the Activity in the assay with A2780 [1] is recorded as 11%; with A2780 [2], 75.08%; with A2780 [3], 12.96%; in the assay on A2780 [4], 0.96%; in the assay on A2780 [13] it was less than 20%; in the assay with A2780 [8], 24.431%. Further, the Activity with A2780 [9] worked out at 14.004%; in the assay on A2780 [10] it was 61.565%. Moreover, the IC50 in the assay with NIH3T3 is 28.2 µM; in the assay with MCF7 it was greater than 30 µM; with A549, greater than 30 µM; in the assay on HT-29 it was 46.8 µM; in the assay on A2780 [11], greater than 30 µM; in the assay on 8505C, 31.1 µM. Besides, the half-inhibitory concentration (IC50) in [12] turned out to be 40.8 µM.
On to `CC(=O)O[C@H]1CC[C@]2(C)[C@H]3C(=O)C(O)=C4[C@@H]5CC(C)(C)CC[C@]5(C(=O)OCc5ccccc5)CC[C@@]4(C)[C@]3(C)CC[C@H]2C1(C)C`, for which the Activity in the assay with A2780 [1] is on record as 12.83%; in the assay with A2780 [2], 72.96%; in the assay with A2780 [3], 12.64%; in the assay on A2780 [4] it was 1.55%; in the assay with A2780 [13], less than 20%; in the assay on A2780 [8], 22.262%. The Activity amounted to 15.469% in the assay on A2780 [9] and 62.269% in the assay on A2780 [10]. For the same molecule, the IC50 in the assay on NIH3T3 was greater than 60 µM; in the assay on MCF7 it was greater than 60 µM; with A549, greater than 60 µM; with HT-29, greater than 60 µM; in the assay on A2780 [11] it was 8.2 µM; in the assay with 8505C it was 16.4 µM. In assay [12], this molecule returned an IC50 greater than 60 µM.
For the molecule `CC(=O)O[C@H]1CC[C@]2(C)[C@H]3CC(=O)[C@@H]4[C@@H]5CC(C)(C)CC[C@]5(C(=O)OCc5ccccc5)CC[C@@]4(C)[C@]3(C)CC[C@H]2C1(C)C`, the result with A2780 [14] was Active. Besides, the Activity in the assay on A2780 [8] amounted to 40.927%; in the assay with A2780 [9], 1.057%; in the assay with A2780 [10], 58.015%. The IC50 with NIH3T3 was greater than 90 µM; in the assay with MCF7, greater than 90 µM; with A549, 69.1 µM; with HT-29, greater than 90 µM; with A2780 [11], 19.8 µM; in the assay on 8505C, 41.9 µM. This molecule yielded an IC50 in assay [12] of 73.2 µM.
Take `COC(=O)[C@]12CCC(C)(C)C[C@H]1C1=C(O)C(=O)[C@@H]3[C@@]4(C)CC[C@H](OC(C)=O)C(C)(C)[C@@H]4CC[C@@]3(C)[C@]1(C)CC2`: the Activity in the assay with A2780 [1] is listed as 24.67%; with A2780 [2] it was 57.12%; with A2780 [3] it was 16.21%; in the assay on A2780 [4], 2%; in the assay on A2780 [8], 42.682%; in the assay on A2780 [9] it was 7.345%. Moreover, the Activity with A2780 [10] was determined as 49.973%. Further, the outcome in the assay with A2780 [5], with A2780 [6] and in the assay with A2780 [14] was Active. For the same molecule, the IC50 with NIH3T3 stood at 12.5 µM; with MCF7 it was 9.4 µM; in the assay with A549, 8.2 µM; in the assay with HT-29, 13.5 µM; with A2780 [11] it was 4 µM; in the assay on 8505C it was 8.4 µM. The molecule further registered an IC50 in assay [12] of 7.7 µM.

(Values after ChEMBL document CHEMBL3108738, “The chemical and biological potential of C ring modified triterpenoids” (Eur J Med Chem, 2014).)
